# Assay outcomes from PubChem.
# Ba/F3 V617F tox: reduce viability of Ba/F3 cells dependent on JAK2V617F | Ba/F3 EpoR-JAK2V617F viability, ATP luminescence | inhibition, % at 5.6 µM | 1.1% of 220,000 active | AID 1446;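 active means inhibition above the campaign mean plus 3 SD over all tested compounds, cut at about 24% in these data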;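 further: cytokine-independent growth of Ba/F3 cells driven by EpoR plus mutant JAK2; 0% = DMSO-treated cells and 100% = JAK inhibitor I control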
# APP transl inh: APP translation inhibition | SH-SY5Y APP 5'UTR-luciferase reporter, luminescence | inhibition, % at 2 µM | 0.82% of 190,000 active;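 active means inhibition above a set limit, derived from the sample mean plus 3 SD, cut at about 45% in these data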
# b-catenin transl: alters nuclear translocation of beta-catenin in HeLa cells | nuclear translocation activity, % at 5 µM | AID 1665 | 0.3% of 190,000 active | immunofluorescence imaging;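 active means nuclear translocation activity above 50% at 5 µM, with a well cell count of 50 or more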;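 further: per-cell ratio of nuclear to cytoplasmic median beta-catenin stain intensity; plate controls were DMSO negative control for no effect and GSK-3 inhibitor IX positive control for full effect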
#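 Test system: human HeLa cell line; Doses: 5 µM primary, 0.02–20 µM confirmation; Incubation: 24 h compound exposure, 37°C; Detection: beta-catenin immunofluorescence imaging with DAPI; Read-out: beta-catenin nuclear/cytoplasmic ratio, % activation.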
# MT stabilize HCS: microtubule stabilization, imaging screen; % tubulin-high responders, % at 10 µM; HeLa tubulin immunostaining HCS, 24 h; share of cells brighter than vehicle mean+2SD; 0.83% of 200,000 active;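 active means plate Z-score above 3 for both tubulin-high and condensed-nucleus cell shares, with cell loss under 80%, at 10 µM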;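 further: anti alpha tubulin signal scored within the nucleus-defined area of each cell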
# IEC-6 tox: counter-screen for KLF5 inhibitors: cytotoxicity in IEC-6 cells; inhibition, % at 5 µM; IEC-6 cytotoxicity, luminescence viability; 0.78% of 290,000 active;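 further: 0% = plate median of test compound wells and 100% = cytotoxic reference compound wells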
# BaF3 parental: parental Ba/F3 viability inhibition as JAK2V617F counter-screen. 1.1% of 220,000 active. AID 1486. CellTiter-Glo ATP luminescence. inhibition, % at 5.6 µM;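 active means inhibition above a per-campaign cutoff, the mean inhibition of all tested compounds plus 3 SD, cut at about 27% in these data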;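 further: 0% = DMSO wells and 100% = JAK Inhibitor I control wells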
# IEC-6 cytotox cf: IEC-6 cytotoxicity, confirmation assay; IEC-6 rat intestinal epithelial viability, luminescence; AID 1907; shares compounds with IEC-6 tox; inhibition, % at 5 µM; 63% of 1,900 active;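 further: 0% = vehicle and 100% = reference cytotoxic drug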
# Numbers without * were called inactive; . = no result given. Shown are actives, neighbours in structure and some others; about 2.2% of the full set was active somewhere. Unless noted, no stated cut-off is given here; in the data, active means inhibition above about 22%; inactive means the rest.
SMILES,Ba/F3 V617F tox,APP transl inh,b-catenin transl,MT stabilize HCS,IEC-6 tox,BaF3 parental,IEC-6 cytotox cf
O=C(CSc1cccc[n+]1[O-])Nc1ccccc1Oc1ccccc1,3,-6,-2,2,24*,8,6
CCOc1ccc(-c2cc(C(=O)OC)nc3c2c(=O)n(C)c(=O)n3C)cc1,-4,.,0,.,-6,2,.
O=C(NCCN1CCN(C(=O)c2ccc(F)cc2)CC1)C(=O)NCc1ccccc1,.,.,.,.,-12,.,.
CCc1nnc(NC(=O)/C=C/c2ccco2)s1,1,-44,-3,4,6,2,.
NC(=O)COc1ccc(NC(=O)CC23CC4CC(CC(C4)C2)C3)cc1,.,.,.,.,2,.,.
C/C=C/C(O)c1ccc2ccccc2c1 (stereo not given),.,.,.,.,-1,.,.
Cc1cccc(-n2c(SCC(=O)Nc3ncc(Cl)cc3Cl)nc3ccccc32)c1,2,17,1,2,67*,7,47*
O=C(Nc1cccc2ncccc12)c1ccc([N+](=O)[O-])o1,.,.,.,.,98*,.,24*
CC(=O)Nc1ccc(S(=O)(=O)N2CCN(S(=O)(=O)c3ccc(NC(C)=O)cc3)CC2)cc1,.,.,.,.,-3,.,.
CC1=C(C(=O)Nc2ccc(CC(=O)NCc3ccc(OC(C)C)cc3)cc2)SCCO1,.,.,.,.,82*,.,60*
CCCCCC(=O)N[C@@H](c1ccccc1)[C@@H](O)C(=O)O[C@H]1C[C@@]2(O)[C@@H](OC(=O)c3ccccc3)C3[C@](C)(C(=O)[C@H](OC(C)=O)C(=C1C)C2(C)C)[C@@H](O)C[C@H]1OC[C@@]31OC(C)=O (stereo not given in full),.,.,.,.,96*,.,86*
O=C(NCc1cccnc1)c1ccc(NC(=O)c2cccc([N+](=O)[O-])c2)cc1,21,10,2,1,75*,0,8
COc1ccc(C(=O)N2CCC3(CC2)NCCc2[nH]cnc23)cc1OC,.,.,.,.,-3,.,.
C/C=C/C(=O)N1c2ccc(C)cc2C(C)=CC1(C)C,1,.,0,.,3,-4,.
COc1cc(/C=C2\SC(=S)N(Nc3ccccc3)C2=O)ccc1O,-2,-34,1,9,12,4,.
Cc1cccc(N(C(=O)CNC(=O)c2ccco2)C(C(=O)NC2CCCCC2)c2cccnc2)c1 (stereo not given),.,.,.,.,-2,.,.
O=C(NCc1ccc(Cl)cc1)C1CC(O)CN1S(=O)(=O)c1ccc(Cl)cc1 (stereo not given),.,.,.,.,-6,.,.
CC(C)CC(OC(=O)CC1Sc2ccccc2NC1=O)C(=O)NC1CCCC1 (stereo not given),.,.,.,.,2,.,.
CCOC(=O)N1CCN(c2c(NCc3ccccc3OC)c(=O)c2=O)CC1,-2,-6,.,5,4,-2,.
Cc1ccn2c(C(=O)CSc3ccccc3Cl)c(C)nc2c1,-4,-5,-3,1,40*,0,38*
COc1ccc(-c2csc3ncnc(N4CCN(c5ccccc5[N+](=O)[O-])CC4)c23)cc1,.,.,.,.,0,.,.
CC(=O)Nc1ccc(NS(=O)(=O)c2cc(-c3cnc(C4CC4)o3)ccc2C)cc1,.,.,.,.,23*,.,24*
CCOc1ccccc1N(CC)C(=O)c1nn(C)c2c1CSc1ccccc1-2,.,.,.,.,-1,.,.
O=C(c1cc(-c2ccccc2Cl)nc2ccc(Br)cc12)N1CCN(c2ccccn2)CC1,.,.,.,.,46*,.,6
O=C(CSc1cccc[n+]1[O-])CSc1cccc[n+]1[O-],6,1,-1,2,55*,7,12
SMILES,Ba/F3 V617F tox,APP transl inh,b-catenin transl,MT stabilize HCS,IEC-6 tox,BaF3 parental,IEC-6 cytotox cf
CCOc1cc(C#N)c(NC(=O)c2cccnc2)cc1OCC,84*,89*,.,39*,82*,77*,56*
CCOc1ccc(C)cc1S(=O)(=O)n1cnc2ccccc21,.,.,.,.,51*,.,29*
COc1cccc(N(CC(=O)NCCSCc2ccc(Cl)cc2)S(C)(=O)=O)c1,.,.,.,.,-7,.,.
CCOc1ccc(C(=O)C(CCC(CN(C)C)C(=O)c2ccc(OCC)cc2)CN(C)C)cc1 (stereo not given),101*,92*,9,5,29*,40*,27*
Cc1cccc2c(C(=O)N3CCN(c4ccccn4)CC3)cc(-c3cccc(Br)c3)nc12,.,.,.,.,29*,.,6
Cc1ccc(C(=O)c2cc([N+](=O)[O-])ccc2N2CCCCC2)cc1,80*,.,72*,9,89*,76*,65*
CNC(=S)N1N=C(c2ccc(C)cc2)CC1c1ccc(OC)cc1 (stereo not given),-1,-3,-2,1,-4,9,.
COc1ccc(-n2nc(C#N)c(Cl)cc2=O)cc1,8,95*,6,5,29*,2,20
COc1ccc(-c2csc(=NCCO)n2-c2ccccc2)cc1,.,.,.,.,-4,.,.
CCC(=O)NC(c1ccc(OC)cc1)c1c(O)ccc2ccccc12 (stereo not given),2,16,0,18*,23*,2,9
C/C(=N\NC(=O)c1ccc(F)cc1)c1ccccn1,.,.,.,.,32*,.,98*
CNCC(O)Cn1c2c(c3ccccc31)CCCC2 (stereo not given),-3,8,0,5,1,2,.
C=CCOc1ccc(C(=O)Nc2ccccc2C(=O)NCc2cccnc2)cc1,.,.,.,.,39*,.,26*
c1ccc(CCNc2ccnc3cc4ccccc4cc23)cc1,53*,22,2,31*,87*,43*,43*
COc1ccc(OCC(=O)Nc2cc(NC(=O)c3ccco3)ccc2OC)cc1,.,.,.,.,5,.,.
COc1ccccc1N1CCN(c2ccc(-c3ccccc3)nn2)CC1,72*,90*,.,12,62*,74*,59*
COc1ccc(-c2csc(Nc3ncccc3C)n2)cc1OC,2,-31,2,2,3,4,.
CCCCOc1ccccc1C(=O)NNC(=S)NC(=O)c1ccccc1[N+](=O)[O-],.,.,.,.,25*,.,7
CCC1(C)Cc2c(sc3nc(SC)[nH]c(=S)c23)CO1 (stereo not given),.,.,.,.,-4,.,.
C=CCN1C(=O)c2ccccc2Sc2ccc(C(=O)NCCC)cc21,.,.,.,.,-2,.,.
CCCCCCn1c2c(c(=N)c3c1CCC3)CCC2,98*,-16,0,4,24*,78*,26*
Cc1cccc(C(=O)Nc2nnc(Cc3ccccc3)s2)c1,.,.,.,.,-2,.,.
Cc1ccc(N2C(=O)c3cccc4c(N)ccc(c34)C2=O)c2cccnc12,92*,.,67*,.,86*,85*,74*
CC(OC(=O)c1cc(S(=O)(=O)N(C)C)ccc1N1CCCC1)C(=O)NCc1ccccc1 (stereo not given),.,.,.,.,0,.,.
COc1ccc(C2C(C#N)=C(N)Oc3cc(O)ccc32)cc1OC (stereo not given),-3,-2,-2,7,-1,3,.
O=C(Nc1ccc(Cl)cn1)c1cccc2c(Br)cccc12,.,.,.,.,82*,.,14
O=C(/C=C/c1cn(-c2ccccc2)nc1-c1cccnc1)N1CCCC1,11,19,-1,4,15,-1,.
O=C(CSc1nc(-c2ccco2)cc(C(F)(F)F)n1)Nc1cccnc1,6,-12,-3,58*,29*,3,13
CN(C)CCCN(C(=O)c1ccco1)c1nc2cc3c(cc2s1)OCO3,.,.,.,.,45*,.,21
